Columns and labels:
Beta-secretase 1 [1] = molecular target: T1, Beta-secretase 1 (Homo sapiens, UniProt P56817); experiment: Inhibition of human recombinant BACE1 at 0.2 uM by FRET assay
In short: (§1)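 Single-point screen of BACE1 inhibition, run first at the higher concentration and then at the lower one. Read-out is percent inhibition.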

Beta-secretase 1 [2] = molecular target: T1, Beta-secretase 1; experiment: Inhibition of human recombinant BACE1 at 2 uM by FRET assay; in short: as §1
Beta-secretase 1 [3] = molecular target: T1, Beta-secretase 1; experiment: Inhibition of human recombinant BACE1 by FRET assay

T1 sequence (P56817 whole entry): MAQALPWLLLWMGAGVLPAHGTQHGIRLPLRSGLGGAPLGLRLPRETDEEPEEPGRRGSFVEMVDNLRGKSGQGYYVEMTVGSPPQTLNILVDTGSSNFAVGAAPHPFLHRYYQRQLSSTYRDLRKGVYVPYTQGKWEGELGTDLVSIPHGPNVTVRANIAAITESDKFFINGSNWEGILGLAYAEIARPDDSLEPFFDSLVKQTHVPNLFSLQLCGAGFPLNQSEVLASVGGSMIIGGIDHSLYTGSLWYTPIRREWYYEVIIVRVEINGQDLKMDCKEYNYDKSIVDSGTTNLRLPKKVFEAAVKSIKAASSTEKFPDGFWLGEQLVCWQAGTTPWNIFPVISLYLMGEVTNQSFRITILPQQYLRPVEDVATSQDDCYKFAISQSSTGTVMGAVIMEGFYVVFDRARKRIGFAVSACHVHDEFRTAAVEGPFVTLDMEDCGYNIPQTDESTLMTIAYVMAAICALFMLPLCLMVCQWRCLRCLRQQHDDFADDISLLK

SMILES | inhibition (Beta-secretase 1 [1]) | inhibition (Beta-secretase 1 [2]) | IC50 (Beta-secretase 1 [3])
CC(C)C[C@H](NC(=O)[C@@H](NC(=O)[C@@H](N)CNC(=O)c1cc(O)ccc1O)C(C)C)C(=O)N[C@@H](Cc1ccccc1)[C@@H](O)C(=O)NC1(c2ccccc2)CCCCC1 | 43% | 86% | 
CC(C)[C@H](NC(=O)[C@@H](N)CNC(=O)c1cc(O)ccc1O)C(=O)N[C@@H](CC1CCCCC1)C(=O)N[C@@H](Cc1ccccc1)[C@@H](O)C(=O)NC1(c2ccccc2)CCCC1 | 58% | 89% | 
CC(C)[C@H](NC(=O)[C@@H](N)CNC(=O)c1[nH]c(=O)[nH]c(=O)c1F)C(=O)N[C@@H](CC1CCCCC1)C(=O)N[C@@H](Cc1ccccc1)[C@@H](O)C(=O)N[C@@H](C)c1ccccc1 | 80% | 98% | 24.2 nM
CC(C)C[C@H](NC(=O)[C@@H](NC(=O)[C@@H](N)CNC(=O)c1[nH]c(=O)[nH]c(=O)c1F)C(C)C)C(=O)N[C@@H](Cc1ccccc1)[C@@H](O)C(=O)N[C@H](C)c1ccccc1 | 81% | 98% | 34.8 nM
CC(C)[C@H](NC(=O)[C@@H](N)CNC(=O)c1cc(O)ccc1O)C(=O)N[C@@H](CC1CCCCC1)C(=O)N[C@@H](Cc1ccccc1)[C@@H](O)C(=O)N[C@H](C)c1ccccc1 | 51% | 88% | 
CC(C)[C@H](NC(=O)[C@@H](N)CNC(=O)c1cc(O)ccc1O)C(=O)N[C@@H](CC1CCCCC1)C(=O)N[C@@H](Cc1ccccc1)[C@@H](O)C(=O)N[C@@H](C)c1ccccc1 | 54% | 89% | 
CC(C)[C@H](NC(=O)[C@@H](N)CNC(=O)c1[nH]c(=O)[nH]c(=O)c1F)C(=O)N[C@@H](CC1CCCCC1)C(=O)N[C@@H](Cc1ccccc1)[C@@H](O)C(=O)NC1(c2ccccc2)CCCC1 | 84% | 98% | 29 nM
CC(C)[C@H](NC(=O)[C@@H](N)CNC(=O)c1cc(O)ccc1O)C(=O)N[C@@H](CC1CCCCC1)C(=O)N[C@@H](Cc1ccccc1)[C@@H](O)C(=O)NC(C)(C)c1ccccc1 | 49% | 89% | 
CC(C)[C@H](NC(=O)[C@@H](N)CNC(=O)c1[nH]c(=O)[nH]c(=O)c1F)C(=O)N[C@@H](CC1CCCCC1)C(=O)N[C@@H](Cc1ccccc1)[C@@H](O)C(=O)N[C@H](C)c1ccccc1 | 79% | 98% | 39.6 nM
CC(C)[C@H](NC(=O)[C@@H](N)CNC(=O)c1[nH]c(=O)[nH]c(=O)c1F)C(=O)N[C@@H](CC1CCCCC1)C(=O)N[C@@H](Cc1ccccc1)[C@@H](O)C(=O)NC1(c2ccccc2)CCN(Cc2ccccc2)CC1 | 64% | 95% | 
CC(C)C[C@H](NC(=O)[C@@H](NC(=O)[C@@H](N)CNC(=O)c1[nH]c(=O)[nH]c(=O)c1F)C(C)C)C(=O)N[C@@H](Cc1ccccc1)[C@@H](O)C(=O)N[C@@H](C)c1ccccc1 | 83% | 99% | 20.4 nM
CC(C)[C@H](NC(=O)[C@@H](N)CNC(=O)c1[nH]c(=O)[nH]c(=O)c1F)C(=O)N[C@@H](CC1CCCCC1)C(=O)N[C@@H](Cc1ccccc1)[C@@H](O)C(=O)NC(C)(C)c1ccccc1 | 78% | 98% | 31.9 nM
CC(C)[C@H](NC(=O)[C@@H](N)CNC(=O)c1[nH]c(=O)[nH]c(=O)c1F)C(=O)N[C@@H](CC1CCCCC1)C(=O)N[C@@H](Cc1ccccc1)[C@@H](O)C(=O)NC1(c2ccccc2)CCCCC1 | 77% | 97% | 40.6 nM
CC(C)C[C@H](NC(=O)[C@@H](NC(=O)[C@@H](N)CNC(=O)c1[nH]c(=O)[nH]c(=O)c1F)C(C)C)C(=O)N[C@@H](Cc1ccccc1)[C@@H](O)C(=O)NC1(c2ccccc2)CCCC1 | 86% | 99% | 11.6 nM
CC(C)C[C@H](NC(=O)[C@@H](NC(=O)[C@@H](N)CNC(=O)c1[nH]c(=O)[nH]c(=O)c1F)C(C)C)C(=O)N[C@@H](Cc1ccccc1)[C@@H](O)C(=O)NC(C)(C)c1ccccc1 | 83% | 98% | 27 nM
CC(C)[C@H](NC(=O)[C@@H](N)CNC(=O)c1cc(O)ccc1O)C(=O)N[C@@H](CC1CCCCC1)C(=O)N[C@@H](Cc1ccccc1)[C@@H](O)C(=O)NC1(c2ccccc2)CCCCC1 | 46% | 87% | 
CC(C)C[C@H](NC(=O)[C@@H](NC(=O)[C@@H](N)CNC(=O)c1cc(O)ccc1O)C(C)C)C(=O)N[C@@H](Cc1ccccc1)[C@@H](O)C(=O)N[C@H](C)c1ccccc1 | 44% | 87% | 
CC(C)[C@H](NC(=O)[C@@H](N)CNC(=O)c1cc(O)ccc1O)C(=O)N[C@@H](CC1CCCCC1)C(=O)N[C@@H](Cc1ccccc1)[C@@H](O)C(=O)NC1(c2ccccc2)CCN(Cc2ccccc2)CC1 |  | 57% | 
CC(C)C[C@H](NC(=O)[C@@H](NC(=O)[C@@H](N)CNC(=O)c1cc(O)ccc1O)C(C)C)C(=O)N[C@@H](Cc1ccccc1)[C@@H](O)C(=O)N[C@@H](C)c1ccccc1 | 47% | 88% | 
CC(C)C[C@H](NC(=O)[C@@H](NC(=O)[C@@H](N)CNC(=O)c1[nH]c(=O)[nH]c(=O)c1F)C(C)C)C(=O)N[C@@H](Cc1ccccc1)[C@@H](O)C(=O)NC1(c2ccccc2)CCN(Cc2ccccc2)CC1 | 59% | 93% | 
CC(C)C[C@H](NC(=O)[C@@H](NC(=O)[C@@H](N)CNC(=O)c1cc(O)ccc1O)C(C)C)C(=O)N[C@@H](Cc1ccccc1)[C@@H](O)C(=O)NC1(c2ccccc2)CCN(Cc2ccccc2)CC1 |  | 59% | 
CC(C)C[C@H](NC(=O)[C@@H](NC(=O)[C@@H](N)CNC(=O)c1cc(O)ccc1O)C(C)C)C(=O)N[C@@H](Cc1ccccc1)[C@@H](O)C(=O)NC1(c2ccccc2)CCCC1 | 58% | 90% | 
CC(C)C[C@H](NC(=O)[C@@H](NC(=O)[C@@H](N)CNC(=O)c1[nH]c(=O)[nH]c(=O)c1F)C(C)C)C(=O)N[C@@H](Cc1ccccc1)[C@@H](O)C(=O)NC1(c2ccccc2)CCCCC1 | 85% | 98% | 24.8 nM
CC(C)C[C@H](NC(=O)[C@@H](NC(=O)[C@@H](N)CNC(=O)c1cc(O)ccc1O)C(C)C)C(=O)N[C@@H](Cc1ccccc1)[C@@H](O)C(=O)NC(C)(C)c1ccccc1 | 44% | 88% | 
